Results as given in ChEMBL document CHEMBL4400513, “Aurone derivatives as promising antibacterial agents against resistant Gram-positive pathogens” (Eur J Med Chem, 2019).
≈ marks a conversion by molar mass, not a printed value.

Legend:
[1] = test system: Staphylococcus aureus; test: Antimicrobial activity against methicillin-resistant Staphylococcus aureus after 18 to 24 hrs in aerobic condition by two-fold serial dilutions method; assay type: functional
How it was run: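 Strains grown on LB at 37 °C aerobically, then in Mueller-Hinton broth overnight at 200 rpm and brought to log phase (OD600 ~0.6). About 10^5 bacteria/mL exposed to two-fold serial dilutions 0–500 µM, DMSO 0.2% final as control. Aerobic incubation at 37 °C for 18–24 h; OD600 read; MIC = lowest concentration inhibiting visible growth. n = 3.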

[2] = test system: Pseudomonas aeruginosa; test: Antimicrobial activity against Pseudomonas aeruginosa after 18 to 24 hrs in aerobic condition by two-fold serial dilutions method; assay type: functional
How it was run: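 Colonies grown overnight (~16 h) in Mueller-Hinton broth at 37 °C, 200 rpm, diluted 1/100 and grown to log phase (OD600 ~0.6), then diluted to ~10^5 bacteria/mL. Exposed to 0 to 500 µM in 1:2 series (0.2% DMSO final control), aerobic, 37 °C, 18–24 h. OD600 read; MIC = lowest concentration without visible growth; n = 3.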

[3] = test system: BEAS-2B; test: Cytotoxicity against human BEAS2B cells assessed as reduction in cell viability after 48 hrs by Resazurin dye-based assay; details: for IC50: Homo sapiens, BEAS-2B; for Activity: human, beas-2b
How it was run: (§1)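 Normal human lung epithelial (BEAS-2B) and lung fibroblast (IMR-90) cells were grown in DMEM with 10% FCS. Cells were seeded at ~10^4/well, grown to confluence (48–72 h), then exposed to increasing concentrations for 48 h at 37 °C, 5% CO2, with 0.2% DMSO as control. Resazurin was added for 4 h and fluorescence read at 530/590 nm. Viability was normalized to DMSO wells and IC50 calculated.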

[4] = test system: IMR-90; test: Cytotoxicity against human IMR90 cells assessed as reduction in cell viability after 48 hrs by Resazurin dye-based assay; details: for IC50: Homo sapiens, IMR-90, 48 h; for Activity: human, imr-90, 48 h; how it was run: as §1

Row | Compound | MIC [1] [µM] | MIC [2] [µM] | IC50 [3] [µM] | Activity [3] | IC50 [4] [µM] | Activity [4]
1 | O=C1/C(=C/c2ccccc2O)Oc2cc(O)ccc21 | > 500 | > 500 |  |  |  | 
2 | O=C1/C(=C/c2ccc(O)cc2)Oc2cc(O)cc(O)c21 | 62.5 to 125 (≈ 16.9 to 33.8 µg/mL) | > 500 |  |  |  | 
3 | O=C1/C(=C/c2ccccc2)Oc2c(O)cccc21 | > 500 | > 500 |  |  |  | 
4 | CCc1ccc(/C=C2\Oc3cccc(O)c3C2=O)cc1 | 62.5 to 125 (≈ 16.6 to 33.3 µg/mL) | > 500 |  |  |  | 
5 | CC(C)c1ccc(/C=C2\Oc3cccc(O)c3C2=O)cc1 | > 500 | > 500 |  |  |  | 
6 | COc1cc(OC)c(/C=C2\Oc3cccc(O)c3C2=O)c(OC)c1 | 250 (≈ 82.1 µg/mL) | > 500 |  |  |  | 
7 | COc1cc(OC)c2c(c1)O/C(=C\c1ccc(C)cc1C)C2=O | > 500 | > 500 |  |  |  | 
8 | CC(C)(C)c1ccc(/C=C2\Oc3cccc(O)c3C2=O)cc1 | > 500 | > 500 |  |  |  | 
9 | O=C1/C(=C/c2ccc(O)c(O)c2)Oc2cccc(O)c21 | 125 to 250 (≈ 33.8 to 67.6 µg/mL) | > 500 |  |  |  | 
10 | CCCCc1ccc(/C=C2\Oc3cc(O)cc(O)c3C2=O)cc1 | 15.6 to 31.2 (≈ 4.84 to 9.7 µg/mL) | > 500 | 90 | Dose-dependent effect | 80 | Dose-dependent effect
11 | COc1cc(OC)c2c(c1)O/C(=C\c1ccccc1O)C2=O | > 500 | > 500 |  |  |  | 
12 | O=C1/C(=C/c2ccc(O)cc2)Oc2cc(O)ccc21 | > 500 | > 500 |  |  |  | 
13 | COc1ccc(/C=C2\Oc3cc(OC)cc(OC)c3C2=O)c(OC)c1 | > 500 | > 500 |  |  |  | 
14 | O=C1/C(=C/c2ccc(O)c(O)c2)Oc2c(O)cccc21 | 125 to 250 (≈ 33.8 to 67.6 µg/mL) | > 500 |  |  |  | 
15 | O=C1/C(=C/c2cccc(O)c2O)Oc2c(O)cccc21 | 250 (≈ 67.6 µg/mL) | > 500 |  |  |  | 
16 | CN1CCN(c2ccc(/C=C3\Oc4cccc(O)c4C3=O)cc2)CC1 | > 500 | > 500 |  |  |  | 

Row | Compound | MIC [1] [µM] | MIC [2] [µM] | IC50 [3] [µM] | Activity [3] | IC50 [4] [µM] | Activity [4]
17 | O=C1/C(=C/c2ccccc2)Oc2cccc(O)c21 | > 500 | > 500 |  |  |  | 
18 | Cc1ccc(/C=C2\Oc3cccc(O)c3C2=O)c(C)c1 | > 500 | > 500 |  |  |  | 
19 | O=C1/C(=C/c2cc(O)c(O)c(O)c2)Oc2c(O)cccc21 | 125 to 250 (≈ 35.8 to 71.6 µg/mL) | > 500 |  |  |  | 
20 | O=C(O)c1ccc(/C=C2\Oc3c(O)cccc3C2=O)cc1 | > 500 | > 500 |  |  |  | 
21 | CCCCc1ccc(/C=C2\Oc3cc(OC)cc(OC)c3C2=O)cc1 | > 500 | > 500 |  |  |  | 
22 | O=C1/C(=C/c2ccc(O)cc2)Oc2ccccc21 | > 500 | > 500 |  |  |  | 
23 | O=C1/C(=C/c2ccc(O)cc2)Oc2cccc(O)c21 | 125 to 250 (≈ 31.8 to 63.6 µg/mL) | > 500 |  |  |  | 
24 | O=C1/C(=C/c2ccc(C3CCCCC3)cc2)Oc2cc(O)cc(O)c21 | 7.8 (≈ 2.62 µg/mL) | > 500 | 33 | Dose-dependent effect | 31 | Dose-dependent effect
25 | O=C1/C(=C/c2cccc(O)c2)Oc2cc(O)ccc21 | > 500 | > 500 |  |  |  | 
26 | CN1CCN(c2ccc(/C=C3\Oc4cc(O)ccc4C3=O)cc2)CC1 | > 500 | > 500 |  |  |  | 
27 | O=C1/C(=C/c2ccccc2)Oc2ccccc21 [(Z)-AURONE] | > 500 | > 500 |  |  |  | 
28 | COc1cccc(OC)c1/C=C1\Oc2cccc(O)c2C1=O | 250 (≈ 74.6 µg/mL) | > 500 |  |  |  | 
29 | O=C1/C(=C/c2cccc(O)c2)Oc2cc(O)cc(O)c21 | 125 to 250 (≈ 33.8 to 67.6 µg/mL) | > 500 |  |  |  | 
30 | COc1ccc2c(c1)O/C(=C\c1ccc(OC)c(OC)c1)C2=O | > 500 | > 500 |  |  |  | 
31 | CCCCc1ccc(/C=C2\Oc3cccc(O)c3C2=O)cc1 | > 500 | > 500 |  |  |  | 
